Shown are actives, neighbours in structure and some others; about 4.1% of the full set was active somewhere.
KCNK9 block: blocks the human KCNK9 two-pore domain potassium channel | B-score at 10 µM | 310,000 compounds, 1.2% hits | HEK293 KCNK9, FluxOR thallium flux fluorescence; active compounds read low | Q9NPC2;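 active = ratio B-score over 3 SD below the library mean, with starting fluorescence within 5 SD of its mean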;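 note: negative B-score means less thallium flux so channel inhibition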
Target sequence (Q9NPC2 whole entry, looked up, the tested form may be a part): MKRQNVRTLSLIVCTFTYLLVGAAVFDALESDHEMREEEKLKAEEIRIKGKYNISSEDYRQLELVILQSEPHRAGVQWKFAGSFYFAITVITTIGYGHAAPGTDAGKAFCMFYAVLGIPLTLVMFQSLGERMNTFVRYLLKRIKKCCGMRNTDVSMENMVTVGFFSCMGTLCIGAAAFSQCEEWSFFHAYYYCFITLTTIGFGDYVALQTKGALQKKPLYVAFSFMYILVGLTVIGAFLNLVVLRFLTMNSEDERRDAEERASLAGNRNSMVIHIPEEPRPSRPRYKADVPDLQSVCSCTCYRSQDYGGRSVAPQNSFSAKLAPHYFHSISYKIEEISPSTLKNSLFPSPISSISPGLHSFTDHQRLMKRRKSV
Cl transport mod: KCC2 (human) Cl- transport modulation. KCC2 cells, thallium flux FluoZin-2 fluorescence. B-score of Tl+ flux slope (higher = more flux/activation; lower = inhibition) at 10 µM. AID 1456. 190,000 compounds, 2.2% hits. Q9H2X9;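 active = thallium flux slope and its plate-corrected score both differing from the plate sample mean at a set confidence after two filtering rounds, in either direction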;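 note: slope of fluorescence scaled to starting intensity during 10 to 20 s after thallium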
KCNQ1 pot: potentiates or activates the human KCNQ1 potassium channel; P51787; CHO-K1 KCNQ1, thallium flux FluxOR fluorescence; active compounds read high; B-score at 10 µM; 310,000 compounds, 0.35% hits; AID 2648;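 active = fluorescence ratio B-score, a plate-corrected score, at least three library SD, with initial intensity B-score within 5 SD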
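System: CHO-K1 cells stably expressing KCNQ1 / Medium: assay buffer for compound exposure, DMSO matched across wells / Reagent: thallium- and potassium-containing depolarizing buffer / Compound: one concentration, matched DMSO / Incubation: 20 min compound pretreatment at room temperature / Measured by: kinetic FluxOR fluorescence, 10 s baseline plus 110 s post-stimulus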
KCNK3 block: human KCNK3 channel inhibition, primary screen; O14649; CHO-KCNK3 thallium flux, FluxOR fluorescence; active compounds read low; B-score at 10 µM; 340,000 compounds, 0.84% hits;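 active = B-score under library mean minus 4 SD, starting fluorescence ratio at most library mean plus 5 SD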;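 note: more negative B-score means stronger inhibition of thallium flux through KCNK3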
Target sequence (O14649 whole entry, looked up): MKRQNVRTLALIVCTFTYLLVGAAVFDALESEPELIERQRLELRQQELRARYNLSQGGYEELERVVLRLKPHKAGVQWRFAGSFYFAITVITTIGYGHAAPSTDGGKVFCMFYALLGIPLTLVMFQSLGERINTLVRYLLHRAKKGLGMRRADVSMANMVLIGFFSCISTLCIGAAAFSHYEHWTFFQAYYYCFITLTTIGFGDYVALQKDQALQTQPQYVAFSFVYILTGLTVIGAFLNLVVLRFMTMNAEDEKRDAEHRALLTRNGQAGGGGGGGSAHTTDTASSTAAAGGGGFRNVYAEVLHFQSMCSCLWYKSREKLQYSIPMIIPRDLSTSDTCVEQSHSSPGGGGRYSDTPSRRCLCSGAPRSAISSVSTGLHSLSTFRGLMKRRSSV
hERG protect: hERG (human) protection from proarrhythmic block. Q12809. CHO-hERG, FluxOR thallium flux, dofetilide IC70 present. activation (rescue from dofetilide block), less the hit threshold, % at 10 µM. 310,000 compounds, 0.51% hits;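 active = activation above the mean of controls blocked by dofetilide plus 5 SD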;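 note: thallium influx through hERG after potassium depolarization seen as dye fluorescence rise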
KCNQ1 block: human KCNQ1 channel inhibition. P51787. CHO-K1 KCNQ1, FluxOR thallium flux fluorescence; active compounds read high. B-score at 10 µM. 310,000 compounds, 1.3% hits;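 active = compounds whose thallium flux B-score, printed positive for inhibition, exceeds three library SD while starting fluorescence stays within three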;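 note: channel opened by potassium depolarization with thallium stimulus after 20 min compound exposure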
KCC2 secondary: confirmation of human KCC2 transport modulators | shares compounds with Cl transport mod | HEK293-KCC2, thallium flux, FluoZin2 fluorescence; active compounds read high | normalised thallium flux (F/F0 slope) at 10 µM | 3,700 compounds, 15% hits | AID 1713;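 active = thallium flux slope above the same plate's solvent-only control mean plus 3 SD; inconclusive = the two replicate wells disagree; inactive = no significant difference from solvent-only control wells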
KCC2 bumet counter: bumetanide-insensitive thallium flux in KCC2 cells with ouabain, counter-screen; 3,700 compounds, 49% hits; HEK293-KCC2 + bumetanide/ouabain, thallium flux FluoZin2; active compounds read high; shares compounds with Cl transport mod; AID 1714; normalized thallium flux at 10 µM;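 active = thallium entry rate above the same plate's blocked-transporter control wells by more than 3 SD; inconclusive = the two repeat wells disagree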;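 note: raw slope of fluorescence over initial fluorescence between 10 and 20 s after thallium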
KCC2 sec2: KCC2 (human) modulation, second secondary assay | shares compounds with Cl transport mod | normalized thallium flux at 10 µM | HEK293-KCC2, thallium flux FluoZin2 fluorescence; actives lie on both sides; F/F0 rise rate, 10–20 s post-thallium | 3,700 compounds, 23% hits;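 active = thallium flux slope more than 3 SD above or below the plate's solvent-only control mean, mostly below; inconclusive = the two repeat wells disagreed; inactive = no significant shift from solvent-only controls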;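 note: raw slope with 0.1% DMSO as baseline and bumetanide as block control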
HEK293 Tl flux: acts in parental HEK cells, KCC2 counter-screen | AID 1716 | HEK293 parental cells, thallium flux FluoZin2, ouabain; baseline-ratio fluorescence slope, 10–20 s after thallium | 3,700 compounds, 46% hits | thallium flux rate (normalised fluorescence) at 10 µM | shares compounds with Cl transport mod;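 active = thallium flux rate significantly above the same plate's solvent-only control wells, beyond their mean plus 3 SD; inconclusive = the two replicate wells gave conflicting results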
KCC2 retest ouab: confirmation of human KCC2 modulators with ouabain; shares compounds with Cl transport mod; HEK293-KCC2, thallium flux FluoZin2 fluorescence; bidirectional: low = inhibitor, high = activator; raw Tl+ flux slope (below DMSO = inhibition, above = activation) at 10 µM; 3,700 compounds, 48% hits; AID 1717;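 active = thallium flux slope beyond 3 SD from same-plate DMSO control mean in most replicates, usually higher, sometimes lower; inconclusive = repeat tests gave conflicting results; inactive = no significant difference from controls in most replicates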;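 note: slope of initial-normalized fluorescence between seconds 10 and 20 after thallium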
HEK293 Tl flux2: parental HEK flux effect, counter-screen 2; 3,700 compounds, 33% hits; HEK293 parental, thallium flux FluoZin-2 fluorescence slope; shares compounds with Cl transport mod; thallium flux slope at 10 µM;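 active = thallium flux slope above the same plate's solvent-control mean plus 3 SD in both duplicate wells; inconclusive = duplicate wells that disagreed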;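 note: run without ouabain in cells lacking the KCC2 cotransporter; slope of fluorescence scaled to its starting value between 10 and 20 s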
* marks the source's active call; other numbers are inactive results; i = inactive; u = inconclusive; x = not tested or not shown.

SMILES	KCNK9 block	Cl transport mod	KCNQ1 pot	KCNK3 block	hERG protect	KCNQ1 block	others
O=C(N/N=C/c1ccc2c(c1)OCO2)c1ccc2ccccc2n1	i	4.85*	i	i	-7.3	i	KCC2 secondary=0.0168;KCC2 bumet counter=0.0183*;KCC2 sec2=0.0324;HEK293 Tl flux=0.012*;KCC2 retest ouab=0.0204*;HEK293 Tl flux2=0.0158*
N#C/C(=C\c1ccc(-c2cccc([N+](=O)[O-])c2)o1)C(=O)Nc1nc(-c2cccs2)cs1	i	4*	i	i	-10.6	i	KCC2 secondary=0.00964;KCC2 bumet counter=0.00986*;KCC2 sec2=0.033;HEK293 Tl flux=0.0183*;KCC2 retest ouab=u;HEK293 Tl flux2=0.0115
CC1(C)CC[C@]2(C(=O)n3ccnc3)CC[C@]3(C)[C@H](C(=O)C=C4[C@@]5(C)C=C(C#N)C(=O)C(C)(C)[C@@H]5CC[C@]43C)[C@@H]2C1	x	x	x	i	x	x
O=C(O)CCc1ccc(-c2ccc(F)cc2)n1CCC(=O)O	i	3.2*	i	i	-9.6	i	KCC2 secondary=0.01;KCC2 bumet counter=u;KCC2 sec2=0.0339;HEK293 Tl flux=0.00805;KCC2 retest ouab=0.0229;HEK293 Tl flux2=0.0111
CCCCC(=O)Nc1cc(OC)c(NC(=S)Nc2ccc(OC)cc2)cc1OC	x	x	x	i	x	x
COc1ccc2oc(-c3ccccc3)c(C(=O)N3CCOCC3)c2c1	i	x	i	i	-17.4	i
Cc1ccc(SC(CC(=O)c2ccc(F)cc2)C(=O)O)cc1 (centres undefined)	i	x	i	i	-8.3	i
S=C(NCCSCc1ccc(Cl)cc1)Nc1ccccc1	i	0.396	i	i	-16.3	i
N#CCSc1ccccc1NC(=O)COC(=O)CCNC(=O)c1ccc([N+](=O)[O-])cc1	x	x	x	i	x	x
Cc1onc(-c2ccccc2)c1C(=O)N1CCN(c2ccc([N+](=O)[O-])cc2)CC1	i	x	i	i	-4.4	i
Cc1ccccc1OCC(=O)N=Nc1c(O)n(C)c2ccccc12	i	28.2*	8*	i	0.0	i	KCC2 secondary=u;KCC2 bumet counter=0.0287*;KCC2 sec2=0.035;HEK293 Tl flux=0.0287*;KCC2 retest ouab=0.031*;HEK293 Tl flux2=0.0221*
CC(C)CC(CC(C)C)=NNC(=O)c1ccc2c(c1)OCO2	i	3.94*	i	i	-1.8	i	KCC2 secondary=0.00609;KCC2 bumet counter=0.0049;KCC2 sec2=0.0289;HEK293 Tl flux=0.00799;KCC2 retest ouab=0.0177;HEK293 Tl flux2=0.0098
Cc1ccc(S(=O)(=O)Nc2cccc3c2O[C@H](CN(C)Cc2ccccc2)[C@@H](C)CN([C@H](C)CO)C3=O)cc1	x	x	x	i	x	x
Cc1cc(C(=O)NNC(=O)c2cccc(Cl)c2)no1	i	7.36*	i	i	-4.0	i	KCC2 secondary=0.00677;KCC2 bumet counter=0.0143*;KCC2 sec2=0.032;HEK293 Tl flux=0.0139*;KCC2 retest ouab=u;HEK293 Tl flux2=0.0176*
Cn1c(=O)c2[nH]c(C=Cc3ccc4c(c3)OCO4)nc2n(C)c1=O	x	x	x	i	x	x
O=C(c1noc2c1CCc1ccccc1-2)N1CCc2ccccc2C1	x	-2.61	x	x	x	x
CCNC(=S)NNC(=O)c1ccc(OC)cc1	i	1.38	i	i	-2.0	i
Cc1nnc(NC(=O)c2ccc3ccccc3c2)o1	x	x	x	i	x	x	KCC2 secondary=0.012*;KCC2 bumet counter=0.0158*;KCC2 sec2=0.0299;HEK293 Tl flux=0.0107*;KCC2 retest ouab=0.0261*;HEK293 Tl flux2=0.0104
CCNC(=S)N=Nc1c(O)[nH]c2ccc([N+](=O)[O-])cc12	i	5.05*	i	i	-14.5	i	KCC2 secondary=0.00969;KCC2 bumet counter=0.0222*;KCC2 sec2=0.0313;HEK293 Tl flux=0.013*;KCC2 retest ouab=0.0258;HEK293 Tl flux2=u
Cc1cc([N+](=O)[O-])ccc1NCc1ccccc1	i	-3.07*	i	i	-13.3	i	KCC2 secondary=0.00598;KCC2 bumet counter=0.00431;KCC2 sec2=0.0233*;HEK293 Tl flux=0.00664;KCC2 retest ouab=0.0167*;HEK293 Tl flux2=0.00898
O=c1c2cc(Br)ccc2nc(-c2ccc([N+](=O)[O-])cc2)n1O	i	72.3*	26*	i	16.3*	i	KCC2 secondary=0.0502*;KCC2 bumet counter=0.11*;KCC2 sec2=0.0576*;HEK293 Tl flux=0.0534*;KCC2 retest ouab=0.0691*;HEK293 Tl flux2=0.027*
COc1cc(F)ccc1CN1CCC(n2nccc2NC(=O)C2CCOC2)CC1 (centres undefined)	i	x	i	i	-11.3	i
O=C(CC1CCCC1)NNC(=O)c1ccc(Br)cc1	x	x	x	i	x	x
CCn1nnnc1SCC(=O)Nc1nc(-c2cccs2)cs1	i	-4.12*	i	i	-6.3	i	KCC2 secondary=0.00882;KCC2 bumet counter=0.00629;KCC2 sec2=u;HEK293 Tl flux=0.00669;KCC2 retest ouab=0.0135*;HEK293 Tl flux2=0.0101
CN(C)N1C(=O)c2c(Cl)c(Cl)c(Cl)c(Cl)c2C1=O	x	x	x	i	x	x
SMILES	KCNK9 block	Cl transport mod	KCNQ1 pot	KCNK3 block	hERG protect	KCNQ1 block	others
CN(C)CCCNS(=O)(=O)c1ccc(NC2CCCCCC2)c([N+](=O)[O-])c1	i	x	i	i	-14.1	8*
O=C(CNC1CCCCCC1)Nc1ccccc1N1CCCCC1	i	-0.07	i	i	-4.0	i
Cc1nc(-c2nc(-c3c(C(=O)NNC(=O)c4ccc(Cl)cc4)noc3C)cs2)cs1	i	103*	17*	i	3.4	i	KCC2 secondary=0.0432*;KCC2 bumet counter=0.149*;KCC2 sec2=0.0422;HEK293 Tl flux=u;KCC2 retest ouab=0.0921*;HEK293 Tl flux2=0.0214*
CCN(CC)/C(Sc1ccccc1)=C(\C(Cl)=C(Cl)Cl)[N+](=O)[O-]	i	-4.92*	i	i	-5.3	i	KCC2 secondary=0.00503;KCC2 bumet counter=u;KCC2 sec2=u;HEK293 Tl flux=0.00637*;KCC2 retest ouab=u;HEK293 Tl flux2=0.0102
CCOc1cc2[nH]c(=O)n(CCCCCC(=O)NCc3ccco3)c(=O)c2cc1OCC	i	-0.22	i	i	-3.4	i
Cc1c(Nc2ncccc2C(=O)O)cccc1C(F)(F)F	i	x	i	i	-7.1	i
Cc1cccc(C)c1Nc1nnc(SCC(=O)NC(=O)c2cccn2C)s1	i	-4.7*	i	i	-0.5	i	KCC2 secondary=0.00709;KCC2 bumet counter=0.00477;KCC2 sec2=0.0277;HEK293 Tl flux=0.0047*;KCC2 retest ouab=0.0139*;HEK293 Tl flux2=0.00822
CC(C)[C@@H](CO)N(C)S(=O)(=O)c1ccccc1Br	x	x	x	i	x	x
c1ccc(CN2CCC(Nc3nc(-c4ccccc4)nc4ccccc34)CC2)cc1	i	x	i	i	-18.7	i
